Source: ChEMBL document CHEMBL4138126, “Synthesis, antiproliferative, anti-tubulin activity, and docking study of new 1,2,4-triazoles as potential combretastatin analogues” (Eur J Med Chem, 2017)

What was measured:
Type in all cases: functional
TK-10 = assay: Growth inhibition of human TK10 cells assessed as cell growth at 10 uM after 48 hrs by sulforhodamine B assay; details: TK-10, 48 h, read-out: Activity
Summary of the method: (§1)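 NCI 60-cell-line panel from nine tumour types (leukaemia, lung, colon, CNS, melanoma, ovarian, renal, prostate, breast). Each compound was added at one single concentration, and cultures were incubated for 48 h. Results are reported as percent growth inhibition.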

MOLT-4 = assay: Growth inhibition of human MOLT4 cells assessed as cell growth at 10 uM after 48 hrs by sulforhodamine B assay; details: MOLT-4, 48 h, read-out: Activity
Summary of the method: (§2)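 NCI 60-cell-line panel screen (nine cancer types). Compounds added at single concentration 10^-5 M, cultures incubated 48 h; growth inhibition percentages reported.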

KM12 = assay: Growth inhibition of human KM12 cells assessed as cell growth at 10 uM after 48 hrs by sulforhodamine B assay; details: KM12, 48 h, read-out: Activity; summary of the method: as §2
MDA-MB-231 = assay: Growth inhibition of human MDA-MB-231 cells assessed as cell growth at 10 uM after 48 hrs by sulforhodamine B assay; details: MDA-MB-231, 48 h, read-out: Activity; summary of the method: as §2
U-251 = assay: Growth inhibition of human U251 cells assessed as cell growth at 10 uM after 48 hrs by sulforhodamine B assay; details: U-251, 48 h, read-out: Activity; summary of the method: as §1
PC-3 = assay: Growth inhibition of human PC3 cells assessed as cell growth at 10 uM after 48 hrs by sulforhodamine B assay; details: PC-3, 48 h, read-out: Activity; summary of the method: as §2
OVCAR-4 = assay: Growth inhibition of human OVCAR4 cells assessed as cell growth at 10 uM after 48 hrs by sulforhodamine B assay; details: OVCAR-4, 48 h, read-out: Activity; summary of the method: as §2
Malme-3M = assay: Growth inhibition of human MALME-3M cells assessed as cell growth at 10 uM after 48 hrs by sulforhodamine B assay; details: read-out: Activity; summary of the method: as §2
NCI-H522 = assay: Growth inhibition of human NCI-H522 cells assessed as cell growth at 10 uM after 48 hrs by sulforhodamine B assay; details: NCI-H522, 48 h, read-out: Activity; summary of the method: as §2
BT-549 = assay: Growth inhibition of human BT549 cells assessed as cell growth at 10 uM after 48 hrs by sulforhodamine B assay; details: BT-549, 48 h, read-out: Activity; summary of the method: as §2
SR = assay: Growth inhibition of human SR cells assessed as cell growth at 10 uM after 48 hrs by sulforhodamine B assay; details: read-out: Activity; summary of the method: as §1
CCRF-CEM = assay: Growth inhibition of human CCRF-CEM cells assessed as cell growth at 10 uM after 48 hrs by sulforhodamine B assay; details: read-out: Activity; summary of the method: as §2
ACHN = assay: Growth inhibition of human ACHN cells assessed as cell growth at 10 uM after 48 hrs by sulforhodamine B assay; details: read-out: Activity; summary of the method: as §2
SF-268 = assay: Growth inhibition of human SF268 cells assessed as cell growth at 10 uM after 48 hrs by sulforhodamine B assay; details: SF-268, 48 h, read-out: Activity; summary of the method: as §2
HL-60(TB) = assay: Growth inhibition of human HL-60(TB) cells assessed as cell growth at 10 uM after 48 hrs by sulforhodamine B assay; details: HL-60, 48 h, read-out: Activity
Summary of the method: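 Screened by the NCI in its 60-cell-line panel covering nine cancer types, including leukemia. Compounds were added at a single concentration, and the cultures were incubated for 48 h. Results are reported as percent growth inhibition.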

SK-MEL-2 = assay: Growth inhibition of human SK-MEL-2 cells assessed as cell growth at 10 uM after 48 hrs by sulforhodamine B assay; details: SK-MEL-2, 48 h, read-out: Activity; summary of the method: as §2
SNB-75 = assay: Growth inhibition of human SNB75 cells assessed as cell growth at 10 uM after 48 hrs by sulforhodamine B assay; details: SNB-75, 48 h, read-out: Activity; summary of the method: as §1
UO-31 = assay: Growth inhibition of human UO31 cells assessed as cell growth at 10 uM after 48 hrs by sulforhodamine B assay; details: UO-31, 48 h, read-out: Activity; summary of the method: as §1
HCT-15 = assay: Growth inhibition of human HCT15 cells assessed as cell growth at 10 uM after 48 hrs by sulforhodamine B assay; details: HCT-15, 48 h, read-out: Activity; summary of the method: as §2
LOX IMVI = assay: Growth inhibition of human LOXIMVI cells assessed as cell growth at 10 uM after 48 hrs by sulforhodamine B assay; details: read-out: Activity; summary of the method: as §2
HOP-92 = assay: Growth inhibition of human HOP92 cells assessed as cell growth at 10 uM after 48 hrs by sulforhodamine B assay; details: HOP-92, 48 h, read-out: Activity; summary of the method: as §2
HCT-116 = assay: Growth inhibition of human HCT116 cells assessed as cell growth at 10 uM after 48 hrs by sulforhodamine B assay; details: HCT-116, 48 h, read-out: Activity; summary of the method: as §2
DU-145 = assay: Growth inhibition of human DU145 cells assessed as cell growth at 10 uM after 48 hrs by sulforhodamine B assay; details: DU-145, 48 h, read-out: Activity; summary of the method: as §2
NCI-H322M = assay: Growth inhibition of human NCI-H322M cells assessed as cell growth at 10 uM after 48 hrs by sulforhodamine B assay; details: read-out: Activity; summary of the method: as §2
SF-539 = assay: Growth inhibition of human SF539 cells assessed as cell growth at 10 uM after 48 hrs by sulforhodamine B assay; details: SF-539, 48 h, read-out: Activity; summary of the method: as §2
786-0 = assay: Growth inhibition of human 786-0 cells assessed as cell growth at 10 uM after 48 hrs by sulforhodamine B assay; details: 786-0, 48 h, read-out: Activity; summary of the method: as §2
SW-620 = assay: Growth inhibition of human SW620 cells assessed as cell growth at 10 uM after 48 hrs by sulforhodamine B assay; details: SW-620, 48 h, read-out: Activity; summary of the method: as §1
RPMI-8226 = assay: Growth inhibition of human RPMI8226 cells assessed as cell growth at 10 uM after 48 hrs by sulforhodamine B assay; details: RPMI-8226, 48 h, read-out: Activity; summary of the method: as §2
A549 = assay: Growth inhibition of human A549/ATCC cells assessed as cell growth at 10 uM after 48 hrs by sulforhodamine B assay; details: A549, 48 h, read-out: Activity; summary of the method: as §2
HOP-62 = assay: Growth inhibition of human HOP62 cells assessed as cell growth at 10 uM after 48 hrs by sulforhodamine B assay; details: HOP-62, 48 h, read-out: Activity; summary of the method: as §2
MCF7 = assay: Growth inhibition of human MCF7 cells assessed as cell growth at 10 uM after 48 hrs by sulforhodamine B assay; details: MCF7, 48 h, read-out: Activity; summary of the method: as §2
HT-29 = assay: Growth inhibition of human HT-29 cells assessed as cell growth at 10 uM after 48 hrs by sulforhodamine B assay; details: HT-29, 48 h, read-out: Activity; summary of the method: as §2
A498 = assay: Growth inhibition of human A498 cells assessed as cell growth at 10 uM after 48 hrs by sulforhodamine B assay; details: A498, 48 h, read-out: Activity; summary of the method: as §2

SMILES	growth at 10 µM (TK-10) [%]	growth at 10 µM (MOLT-4) [%]	growth at 10 µM (KM12) [%]	growth at 10 µM (MDA-MB-231) [%]	growth at 10 µM (U-251) [%]	growth at 10 µM (PC-3) [%]	growth at 10 µM (OVCAR-4) [%]	growth at 10 µM (Malme-3M) [%]	growth at 10 µM (NCI-H522) [%]	growth at 10 µM (BT-549) [%]	growth at 10 µM (SR) [%]	growth at 10 µM (CCRF-CEM) [%]	growth at 10 µM (ACHN) [%]	growth at 10 µM (SF-268) [%]	growth at 10 µM (HL-60(TB)) [%]	growth at 10 µM (SK-MEL-2) [%]	growth at 10 µM (SNB-75) [%]	growth at 10 µM (UO-31) [%]	growth at 10 µM (HCT-15) [%]	growth at 10 µM (LOX IMVI) [%]	also measured
COc1cccc(-n2nc(C(=O)NCc3ccccc3C)nc2-c2cc(OC)c(OC)c(OC)c2)c1	73.2	80	82	73.5	85	83.2	81.6	94.7	60.8	86.2	65.8	104	90.5	85.8	89	78.1	31.7	35.9	74.3	78.7	growth at 10 µM (HOP-92): 81.8%; growth at 10 µM (HCT-116): 85.2%; growth at 10 µM (DU-145): 94.2%; growth at 10 µM (NCI-H322M): 87.5%; growth at 10 µM (SF-539): 87.7%; growth at 10 µM (786-0): 76%; growth at 10 µM (SW-620): 102%; growth at 10 µM (RPMI-8226): 95.7%; growth at 10 µM (A549): 69.2%; growth at 10 µM (HOP-62): 71%; growth at 10 µM (MCF7): 82.1%; growth at 10 µM (HT-29): 80.2%; growth at 10 µM (A498): 95.9%
CCOc1ccc(-n2nc(C(=O)NCc3cccc(OC)c3)nc2-c2cc(OC)c(OC)c(OC)c2)cc1	87.8	69.9	96.4	76.3	94.2	78.4	98.9	97.7	58.7	92.6	72.5	94.2	97.5	91.5	91	90	53.2	44.3	90	88.9	growth at 10 µM (HOP-92): 95.6%; growth at 10 µM (HCT-116): 96%; growth at 10 µM (DU-145): 107%; growth at 10 µM (NCI-H322M): 81.6%; growth at 10 µM (SF-539): 88.9%; growth at 10 µM (786-0): 90.2%; growth at 10 µM (SW-620): 108%; growth at 10 µM (RPMI-8226): 84.3%; growth at 10 µM (A549): 73.2%; growth at 10 µM (HOP-62): 72.4%; growth at 10 µM (MCF7): 84.1%; growth at 10 µM (HT-29): 73.5%; growth at 10 µM (A498): 98.1%
CCOc1ccc(-n2nc(C(=O)Nc3ccc(OC)c(O)c3)nc2-c2cc(OC)c(OC)c(OC)c2)cc1	107	74.9	92.8	65.8	93.2	72	99.8	114	70.3	103	68.5	89.5	91.5	94.1	94.3	96	71.2	56	97.2	90.6	growth at 10 µM (HOP-92): 68.1%; growth at 10 µM (HCT-116): 96.7%; growth at 10 µM (DU-145): 98.5%; growth at 10 µM (NCI-H322M): 84.7%; growth at 10 µM (SF-539): 96.2%; growth at 10 µM (786-0): 94.5%; growth at 10 µM (SW-620): 104%; growth at 10 µM (RPMI-8226): 67.7%; growth at 10 µM (A549): 94%; growth at 10 µM (HOP-62): 99.3%; growth at 10 µM (MCF7): 90.9%; growth at 10 µM (HT-29): 99.2%; growth at 10 µM (A498): 111%
